Data set [1] deals with HeLa. Description: Cytotoxicity against human HeLa cells after 72 hrs by calcein-AM dye based fluorescence assay. Type of data set: functional, cell-based. The method in brief:
(§1)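 Cells from ATCC, grown in DMEM with 10% fetal bovine serum, 2 mM L-glutamine and 1% penicillin-streptomycin at 37 °C, 5% CO2, humidified, and passaged by trypsinization two or three times weekly. Compound exposure lasted 72 h and the read-out was IC50 (µM).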

The test system of data set [2] is G-361. Description: Cytotoxicity against human G361 cells after 72 hrs by calcein-AM dye based fluorescence assay. As to conditions: G-361, 72 h. The format is functional, cell-based. The method in brief:
as §1

The test system of data set [3] is BJ. Description: Cytotoxicity against human BJ cells after 72 hrs by calcein-AM dye based fluorescence assay. The format is cell-based. The method in brief: as §1
Data set [4] can be described thus: Therapeutic index, ratio of IC50 for human BJ cells to IC50 for human G361 cells. The format is toxicity. As to conditions: BJ cells versus G361 cells, read-out: Ratio IC50. Summed up:
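Therapeutic index is IC50 in normal BJ fibroblasts divided by IC50 in G-361 melanoma cells. Both IC50 values come from the 72 h cytotoxicity test, with cells grown in DMEM with 10% FBS, 2 mM L-glutamine and antibiotics at 37 °C, 5% CO2.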

The test system of data set [5] is CCRF-CEM. Description: Cytotoxicity against human CEM cells after 72 hrs by calcein-AM dye based fluorescence assay. Type of data set: functional, cell-based. The method in brief:
as §1

For data set [6], the system named is MCF7. In words: Cytotoxicity against human MCF7 cells after 72 hrs by calcein-AM dye based fluorescence assay. Type of data set: functional, cell-based. As to conditions: MCF7, 72 h. Summed up: as §1
For data set [7], the system named is G-361. Description: Cell cycle arrest in human G361 cells assessed as increase in accumulation at sub-G1 phase at 0.5 to 25 uM after 24 hrs by propidium iodide staining-based flow cytometry. Type of data set: functional. The method in brief: (§2)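 G-361 melanoma cells grown in DMEM with 10% FBS, 2 mM L-glutamine and penicillin-streptomycin at 37 °C, 5% CO2. Cells were seeded and left 24 h, then treated with 0.5, 2.5, 12.5 or 25 µM for 24 h. Trypsinized cells were fixed and stained with 0.1% Triton X-100, 0.2 mg/mL RNase A and 10 µg/mL propidium iodide in PBS. DNA content was read by flow cytometry and phases quantified from histograms; three repeats.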
Background: In flow cytometry, cells or beads pass a laser one at a time.

Data set [8] has as its system G-361. In words: Induction of apoptosis in human G361 cells assessed as increase in caspase-3/7 activity using Ac-DEVD-AMC as substrate at 25 uM after 24 hrs by fluorescence assay relative to control. Type of data set: functional. Summed up: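 Treated G-361 cells (0.5–25 µM, 24 h) were extracted on ice in CHAPS/HEPES buffer pH 7.4 with protease inhibitors, and lysates equalized by Bradford protein. Incubated 1 h with Ac-DEVD-AMC in PIPES/DTT buffer pH 7.3; Ac-DEVD-CHO lysates served as negative control. Fluorescence read at 346/442 nm and expressed as fold over untreated control. Three experiments in triplicate; one-way ANOVA.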

For data set [9], the system named is G-361. Description: Cell cycle arrest in human G361 cells assessed as reduction in accumulation at G2/M phase at 0.5 to 25 uM after 24 hrs by propidium iodide staining-based flow cytometry. Type of data set: functional. Summed up: as §2
In data set [10] the test system is G-361. In words: Cell cycle arrest in human G361 cells assessed as increase in accumulation at G0/G1 phase at 0.5 to 25 uM after 24 hrs by propidium iodide staining-based flow cytometry. Type of data set: functional. Summed up: as §2
The target of data set [11] is Mitogen-activated protein kinase; ERK1/ERK2 (Homo sapiens) (UniProt P27361+P28482). Description: Inhibition of ERK1/2 phosphorylation at Thr202/Tyr204 in human G361 cells at 12.5 to 25 uM after 24 hrs by Western blotting analysis relative to control. Type of data set: cell-based. The method in brief: (§3)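 G-361 cells seeded in 100-mm dishes at 1.5 × 10⁶ cells/mL and stabilized 24 h, then treated 24 h with 0.5–25 µM; DMSO vehicle controls. Lysed in RIPA buffer pH 7.4 and protein measured by Bradford. Run on 10% or 12% SDS-PAGE, blotted to nitrocellulose, probed overnight with primary antibodies, then HRP secondary and chemiluminescence. β-actin loading control, compared with untreated cells; three repeats.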
Chain of Mitogen-activated protein kinase; ERK1/ERK2 (Homo sapiens) (P27361 whole entry, looked up): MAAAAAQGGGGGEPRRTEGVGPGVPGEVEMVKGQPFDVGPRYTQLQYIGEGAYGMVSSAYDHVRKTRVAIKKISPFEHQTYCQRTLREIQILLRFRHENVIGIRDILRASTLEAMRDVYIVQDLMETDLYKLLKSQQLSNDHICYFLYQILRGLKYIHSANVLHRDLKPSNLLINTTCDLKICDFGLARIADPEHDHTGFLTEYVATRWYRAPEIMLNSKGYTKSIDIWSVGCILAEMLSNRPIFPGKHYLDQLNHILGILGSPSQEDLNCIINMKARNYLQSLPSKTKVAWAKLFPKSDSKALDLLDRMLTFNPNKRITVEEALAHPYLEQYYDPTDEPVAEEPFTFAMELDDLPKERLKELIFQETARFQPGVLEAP
Chain of Mitogen-activated protein kinase; ERK1/ERK2 (Homo sapiens) (P28482 whole entry, looked up): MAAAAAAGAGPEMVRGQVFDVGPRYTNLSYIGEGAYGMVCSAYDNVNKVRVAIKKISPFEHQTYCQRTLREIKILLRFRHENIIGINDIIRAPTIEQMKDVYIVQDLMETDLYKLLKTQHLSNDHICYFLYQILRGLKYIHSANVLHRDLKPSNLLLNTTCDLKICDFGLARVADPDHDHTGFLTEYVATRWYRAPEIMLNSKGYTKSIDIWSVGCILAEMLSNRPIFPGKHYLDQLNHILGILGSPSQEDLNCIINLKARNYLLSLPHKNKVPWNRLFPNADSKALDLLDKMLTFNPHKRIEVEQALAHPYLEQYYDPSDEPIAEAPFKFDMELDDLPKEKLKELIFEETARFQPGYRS

Data set [12] concerns G-361. Description: Induction of apoptosis in human G361 cells assessed as effect on p53 protein expression level at 0.5 to 25 uM after 24 hrs by Western blot analysis. The format is functional, cell-based. The method in brief: as §3
On the technique in general: Immunoblotting shows a protein as a band on a membrane.

For data set [13], the system named is G-361. Description: Induction of apoptosis in human G361 cells assessed as effect on Mcl1 expression level at 0.5 to 25 uM after 24 hrs by Western blot analysis. Type of data set: functional, cell-based. Summed up:
as §3

Data set [14] has as its system G-361. In words: Induction of apoptosis in human G361 cells assessed as downregulation of phosphorylated Rb expression at 12.5 to 25 uM after 24 hrs by Western blot analysis. Type of data set: functional, cell-based. The method in brief:
as §3

Data set [15] has as its system G-361. Description: Induction of apoptosis in human G361 cells assessed as increase in cleaved PARP expression at 0.5 to 25 uM after 24 hrs by Western blot analysis. Type of data set: functional, cell-based. Summed up: as §3
Data set [16] concerns G-361. Description: Effect on total p44/42 level in human G361 cells at 0.5 to 25 uM after 24 hrs by Western blot analysis. Type of data set: cell-based. Conditions: g-361, 24 h. Summed up: as §3
In data set [17] the test system is G-361. Description: Induction of apoptosis in human G361 cells assessed as effect on Bcl2 expression level at 0.5 to 25 uM after 24 hrs by Western blot analysis. The format is functional, cell-based. The method in brief: as §3
Data set [18] relates to G-361. Description: Induction of apoptosis in human G361 cells assessed as downregulation of total Rb expression at 12.5 to 25 uM after 24 hrs by Western blot analysis. The format is functional, cell-based. The method in brief:
as §3

For data set [19], the system named is G-361. In words: Induction of apoptosis in human G361 cells assessed as increase in cleaved caspase-7 expression at 0.5 to 25 uM after 24 hrs by Western blot analysis. Type of data set: functional, cell-based. Summed up: as §3

As a reminder, the IC50 is the concentration that gives 50% inhibition.

Active and inactive are the calls of the source. The rule behind the calls is not given here.

Take `C=C(C)[C@@H]1CC[C@]2(C(=O)NCc3cccnc3)CC[C@]3(C)[C@H](CC[C@@H]4[C@@]5(C)CC[C@H](O)C(C)(C)[C@@H]5CC[C@]43C)[C@@H]12`: the IC50 is 23.6 µM in data set [1]; 18.1 µM in data set [2]; 17.5 µM in [3]; 25.3 µM in data set [5]; 38.7 µM in [6]. Besides, the selectivity ratio in data set [4] was 1.

Consider `C=C(C)[C@@H]1CC[C@]2(C(=O)O)CC[C@]3(C)[C@H](CC[C@@H]4[C@@]5(C)CC[C@H](OC(=O)CCC(=O)NCc6ccncc6)C(C)(C)[C@@H]5CC[C@]43C)[C@@H]12`, for which the IC50 in [1] is 40.9 µM; in [2], 32.1 µM; in data set [3] it was over 50 µM; in data set [5] it was 22.6 µM; in data set [6] it was over 50 µM. For the same molecule, the result in [7], in [8], in [9] and in data set [10] was inactive.

`C=C(C)[C@@H]1CC[C@]2(C(=O)O)CC[C@]3(C)[C@H](CC[C@@H]4[C@@]5(C)CC[C@H](OC(=O)CCC(=O)NCc6cccnc6)C(C)(C)[C@@H]5CC[C@]43C)[C@@H]12`: the inhibition entry in data set [11] is “Active”. Further, the IC50 in data set [1] is 2.4 µM; in data set [2], 0.5 µM; in data set [3], 50 µM; in data set [5], 6.5 µM; in [6], 1.4 µM. The outcome in [7], in data set [14], in data set [15], in data set [9], in data set [18] and in data set [10] was Active. Besides, the result in data set [19] was Active. Also, the result in data set [12], in data set [13] and in data set [17] was inactive. Besides, in [8], the “fold change (FC)” value was determined as 12. Also, in data set [16], the Activity entry is “Non-Toxic”. Also, the selectivity ratio in data set [4] stood at 100.

As to `C=C(C)[C@@H]1CC[C@]2(C(=O)NCc3ccncc3)CC[C@]3(C)[C@H](CC[C@@H]4[C@@]5(C)CC[C@H](O)C(C)(C)[C@@H]5CC[C@]43C)[C@@H]12`, the IC50 is 14.8 µM in data set [1]; 11.6 µM in [2]; 11.2 µM in [3]; 18.6 µM in [5]; 21.1 µM in data set [6]. Further, in [4], the selectivity ratio came to 1.

On to `C=C(C)[C@@H]1CC[C@]2(C(=O)NCc3ccccn3)CC[C@]3(C)[C@H](CC[C@@H]4[C@@]5(C)CC[C@H](O)C(C)(C)[C@@H]5CC[C@]43C)[C@@H]12`, for which the IC50 is 14.7 µM in data set [1]; 16.4 µM in data set [2]; 15.8 µM in data set [3]; 18.6 µM in [5]; 27 µM in data set [6]. Besides, in data set [4], the selectivity ratio worked out at 1.

Take `C=C(C)[C@@H]1CC[C@]2(C(=O)O)CC[C@]3(C)[C@H](CC[C@@H]4[C@@]5(C)CC[C@H](OC(=O)CCC(=O)NCc6ccccn6)C(C)(C)[C@@H]5CC[C@]43C)[C@@H]12`: the inhibition result in data set [11] is “Active”. For the same molecule, the IC50 was 2.3 µM in [1]; 2.4 µM in data set [2]; 46.2 µM in [3]; 6.9 µM in data set [5]; 2.2 µM in data set [6]. Further, the outcome in [7], in data set [14], in data set [15], in data set [9], in [18] and in [10] was Active. In [19], the outcome was Active. The result in data set [12], in [13] and in data set [17] was inactive. Moreover, the “fold change (FC)” value in data set [8] is “<=18”. Further, the Activity entry in [16] was “Non-Toxic”. The selectivity ratio in data set [4] was found to be 19.3.

The record behind these values is ChEMBL document CHEMBL4251637, “Picolyl amides of betulinic acid as antitumor agents causing tumor cell apoptosis” (Eur J Med Chem, 2018).
